Data from the M2OR odorant receptor database.

Columns and labels:
Details in all cases: stereoisomer not certain
[1] = target: T1, OR52I1 (Homo sapiens) (UniProt Q8NGK6)
T1 sequence (whole entry): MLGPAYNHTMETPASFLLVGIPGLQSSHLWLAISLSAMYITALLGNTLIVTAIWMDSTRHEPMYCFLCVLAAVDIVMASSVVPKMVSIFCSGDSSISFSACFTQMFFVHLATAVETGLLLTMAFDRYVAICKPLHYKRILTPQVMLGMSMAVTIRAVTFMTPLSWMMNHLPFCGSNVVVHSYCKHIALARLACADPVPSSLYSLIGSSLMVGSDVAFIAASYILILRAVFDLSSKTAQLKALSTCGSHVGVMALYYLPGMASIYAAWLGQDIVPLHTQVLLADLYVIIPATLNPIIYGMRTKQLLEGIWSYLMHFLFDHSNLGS
How it was run: (§1)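 Assay methods differ from source to source, frequently being transient luciferase assays in mammalian cell lines. For each receptor–molecule pair, the label responsive (active) applies when the original authors judged the measured signal statistically different from baseline, and non-responsive (inactive) applies otherwise.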

[2] = target: T2, OR52I2 (Homo sapiens) (UniProt Q8NH67)
T2 sequence (whole entry): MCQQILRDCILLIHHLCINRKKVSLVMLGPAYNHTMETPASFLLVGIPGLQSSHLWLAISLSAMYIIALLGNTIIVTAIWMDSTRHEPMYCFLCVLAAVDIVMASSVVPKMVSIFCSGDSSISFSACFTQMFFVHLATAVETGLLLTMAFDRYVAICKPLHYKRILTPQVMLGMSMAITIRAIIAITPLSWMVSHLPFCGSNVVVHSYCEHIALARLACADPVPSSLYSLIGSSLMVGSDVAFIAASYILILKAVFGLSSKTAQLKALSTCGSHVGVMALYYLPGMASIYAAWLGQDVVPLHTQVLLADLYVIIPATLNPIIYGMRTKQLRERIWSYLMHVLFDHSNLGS
How it was run: as §1

[3] = target: OR52J3 (Homo sapiens) (UniProt Q8NH60)
OR52J3 (Homo sapiens), sequence (Q8NH60 whole entry): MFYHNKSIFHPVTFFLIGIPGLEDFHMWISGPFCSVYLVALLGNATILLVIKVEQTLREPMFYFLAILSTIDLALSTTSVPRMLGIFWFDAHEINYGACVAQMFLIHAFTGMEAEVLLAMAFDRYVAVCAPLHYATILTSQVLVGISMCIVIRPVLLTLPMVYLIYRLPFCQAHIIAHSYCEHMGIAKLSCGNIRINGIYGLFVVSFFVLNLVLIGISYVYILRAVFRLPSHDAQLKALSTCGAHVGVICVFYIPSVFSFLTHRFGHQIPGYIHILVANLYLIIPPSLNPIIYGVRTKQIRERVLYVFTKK
How it was run: as §1

[4] = target: T3, OR52K1 (Homo sapiens) (UniProt Q8NGK4)
T3 sequence (whole entry): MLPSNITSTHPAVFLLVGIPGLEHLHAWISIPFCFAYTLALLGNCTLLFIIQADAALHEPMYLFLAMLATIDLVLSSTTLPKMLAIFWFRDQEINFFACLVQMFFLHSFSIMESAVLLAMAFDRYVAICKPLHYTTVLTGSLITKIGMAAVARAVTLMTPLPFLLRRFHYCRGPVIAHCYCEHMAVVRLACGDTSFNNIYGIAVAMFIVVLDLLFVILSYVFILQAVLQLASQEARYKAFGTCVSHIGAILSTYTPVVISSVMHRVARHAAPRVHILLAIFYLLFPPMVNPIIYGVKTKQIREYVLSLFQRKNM
How it was run: as §1

[5] = target: T4, OR52K2 (Homo sapiens) (UniProt Q8NGK3)
T4 sequence (whole entry): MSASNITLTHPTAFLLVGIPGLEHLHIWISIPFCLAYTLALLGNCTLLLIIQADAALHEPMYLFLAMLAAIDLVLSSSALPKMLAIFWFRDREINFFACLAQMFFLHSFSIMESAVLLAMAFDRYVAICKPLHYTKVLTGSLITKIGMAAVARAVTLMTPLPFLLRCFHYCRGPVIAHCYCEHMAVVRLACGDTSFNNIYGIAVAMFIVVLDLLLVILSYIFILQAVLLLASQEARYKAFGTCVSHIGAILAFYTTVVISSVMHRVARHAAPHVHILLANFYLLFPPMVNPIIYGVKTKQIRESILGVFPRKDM
How it was run: as §1

[6] = target: T5, OR52L1 (Homo sapiens) (UniProt Q8NGH7)
T5 sequence (whole entry): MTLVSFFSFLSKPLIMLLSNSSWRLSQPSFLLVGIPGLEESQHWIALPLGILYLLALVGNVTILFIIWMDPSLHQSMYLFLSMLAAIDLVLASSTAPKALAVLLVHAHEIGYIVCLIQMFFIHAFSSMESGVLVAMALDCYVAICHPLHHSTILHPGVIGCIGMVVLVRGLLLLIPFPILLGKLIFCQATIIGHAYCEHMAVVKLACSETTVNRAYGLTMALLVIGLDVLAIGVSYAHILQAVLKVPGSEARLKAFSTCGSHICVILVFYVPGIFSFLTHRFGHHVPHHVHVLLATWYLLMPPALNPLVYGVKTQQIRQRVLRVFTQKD
How it was run: as §1

[7] = target: T6, OR52M1 (Homo sapiens) (UniProt Q8NGK5)
T6 sequence (whole entry): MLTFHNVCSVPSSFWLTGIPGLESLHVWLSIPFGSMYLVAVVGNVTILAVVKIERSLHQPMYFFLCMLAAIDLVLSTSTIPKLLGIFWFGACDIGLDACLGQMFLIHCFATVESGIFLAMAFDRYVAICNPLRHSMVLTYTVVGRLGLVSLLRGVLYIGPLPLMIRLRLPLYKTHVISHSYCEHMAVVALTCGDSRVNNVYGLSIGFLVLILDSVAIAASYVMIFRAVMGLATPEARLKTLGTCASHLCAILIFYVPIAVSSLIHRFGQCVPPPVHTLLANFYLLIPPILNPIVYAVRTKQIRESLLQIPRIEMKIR
How it was run: as §1

[8] = target: T7, OR52N1 (Homo sapiens) (UniProt Q8NH53)
T7 sequence (whole entry): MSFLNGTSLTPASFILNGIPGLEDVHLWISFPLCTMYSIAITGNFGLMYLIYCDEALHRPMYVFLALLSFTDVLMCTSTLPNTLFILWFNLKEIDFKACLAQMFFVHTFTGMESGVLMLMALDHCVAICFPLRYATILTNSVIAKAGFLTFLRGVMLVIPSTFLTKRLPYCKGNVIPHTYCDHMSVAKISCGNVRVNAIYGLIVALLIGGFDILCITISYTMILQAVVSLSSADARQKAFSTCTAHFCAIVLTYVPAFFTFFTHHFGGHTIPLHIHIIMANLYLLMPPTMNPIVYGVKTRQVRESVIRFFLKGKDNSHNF
How it was run: as §1

[9] = target: T8, OR52N2 (Homo sapiens) (UniProt Q8NGI0)
T8 sequence (whole entry): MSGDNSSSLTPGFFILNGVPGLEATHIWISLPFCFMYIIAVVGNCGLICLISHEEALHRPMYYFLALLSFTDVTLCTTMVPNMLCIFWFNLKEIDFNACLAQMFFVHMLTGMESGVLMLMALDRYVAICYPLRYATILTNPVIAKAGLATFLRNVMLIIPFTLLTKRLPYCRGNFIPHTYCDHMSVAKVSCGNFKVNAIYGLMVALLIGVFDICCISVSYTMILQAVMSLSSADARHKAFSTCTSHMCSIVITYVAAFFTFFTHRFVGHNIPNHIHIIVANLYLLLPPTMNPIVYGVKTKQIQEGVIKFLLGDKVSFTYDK
How it was run: as §1

[10] = target: T9, OR52N4 (Homo sapiens) (UniProt Q8NGI2)
T9 sequence (whole entry): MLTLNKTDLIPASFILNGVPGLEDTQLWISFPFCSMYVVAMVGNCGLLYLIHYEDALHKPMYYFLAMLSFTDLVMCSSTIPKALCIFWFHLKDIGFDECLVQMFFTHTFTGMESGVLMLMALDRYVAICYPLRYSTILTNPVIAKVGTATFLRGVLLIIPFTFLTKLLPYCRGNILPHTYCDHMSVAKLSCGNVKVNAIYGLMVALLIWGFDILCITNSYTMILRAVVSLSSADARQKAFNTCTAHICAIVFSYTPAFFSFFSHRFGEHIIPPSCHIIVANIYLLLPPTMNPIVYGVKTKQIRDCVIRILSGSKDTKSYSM
How it was run: as §1

[11] = target: T10, OR52N5 (Homo sapiens) (UniProt Q8NH56)
T10 sequence (whole entry): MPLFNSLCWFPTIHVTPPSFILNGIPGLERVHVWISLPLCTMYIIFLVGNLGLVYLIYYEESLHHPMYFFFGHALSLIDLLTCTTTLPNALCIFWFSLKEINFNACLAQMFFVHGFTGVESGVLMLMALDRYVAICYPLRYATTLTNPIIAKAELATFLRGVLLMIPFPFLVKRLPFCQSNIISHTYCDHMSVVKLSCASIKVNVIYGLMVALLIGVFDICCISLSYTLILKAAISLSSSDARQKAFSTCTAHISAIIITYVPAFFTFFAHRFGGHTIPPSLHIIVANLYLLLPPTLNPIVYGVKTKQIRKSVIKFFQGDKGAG
How it was run: as §1

[12] = target: T11, OR52R1 (Homo sapiens) (UniProt Q8NGF1)
T11 sequence (whole entry): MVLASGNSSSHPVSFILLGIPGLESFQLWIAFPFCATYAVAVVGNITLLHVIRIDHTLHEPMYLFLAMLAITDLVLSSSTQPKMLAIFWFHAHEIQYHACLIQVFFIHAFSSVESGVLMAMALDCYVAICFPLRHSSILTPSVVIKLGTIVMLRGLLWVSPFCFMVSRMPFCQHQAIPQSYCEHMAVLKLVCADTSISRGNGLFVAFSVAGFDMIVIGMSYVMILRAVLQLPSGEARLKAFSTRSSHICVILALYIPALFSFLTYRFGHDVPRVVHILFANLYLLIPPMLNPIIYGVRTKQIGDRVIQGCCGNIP
How it was run: as §1

[13] = target: T12, OR52W1 (Homo sapiens) (UniProt Q6IF63)
T12 sequence (whole entry): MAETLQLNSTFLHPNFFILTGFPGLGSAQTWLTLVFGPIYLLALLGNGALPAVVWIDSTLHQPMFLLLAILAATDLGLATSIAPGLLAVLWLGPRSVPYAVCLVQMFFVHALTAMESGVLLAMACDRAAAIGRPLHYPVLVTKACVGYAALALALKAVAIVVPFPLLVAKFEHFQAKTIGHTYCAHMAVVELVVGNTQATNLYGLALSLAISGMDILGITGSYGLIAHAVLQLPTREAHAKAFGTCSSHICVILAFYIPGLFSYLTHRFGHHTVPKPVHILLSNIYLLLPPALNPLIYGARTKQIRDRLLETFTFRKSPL
How it was run: as §1

[14] = target: T13, OR56A1 (Homo sapiens) (UniProt Q8NGH5)
T13 sequence (whole entry): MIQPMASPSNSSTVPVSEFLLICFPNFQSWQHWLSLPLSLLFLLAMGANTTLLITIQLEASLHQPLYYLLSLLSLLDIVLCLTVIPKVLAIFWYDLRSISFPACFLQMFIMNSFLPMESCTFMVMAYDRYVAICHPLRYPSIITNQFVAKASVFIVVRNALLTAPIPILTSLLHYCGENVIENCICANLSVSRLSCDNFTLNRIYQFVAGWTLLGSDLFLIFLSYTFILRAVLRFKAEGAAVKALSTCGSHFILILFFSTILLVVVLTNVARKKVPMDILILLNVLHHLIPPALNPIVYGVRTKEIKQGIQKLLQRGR
How it was run: as §1

[15] = target: T14, OR56A3 (Homo sapiens) (UniProt Q8NH54)
T14 sequence (whole entry): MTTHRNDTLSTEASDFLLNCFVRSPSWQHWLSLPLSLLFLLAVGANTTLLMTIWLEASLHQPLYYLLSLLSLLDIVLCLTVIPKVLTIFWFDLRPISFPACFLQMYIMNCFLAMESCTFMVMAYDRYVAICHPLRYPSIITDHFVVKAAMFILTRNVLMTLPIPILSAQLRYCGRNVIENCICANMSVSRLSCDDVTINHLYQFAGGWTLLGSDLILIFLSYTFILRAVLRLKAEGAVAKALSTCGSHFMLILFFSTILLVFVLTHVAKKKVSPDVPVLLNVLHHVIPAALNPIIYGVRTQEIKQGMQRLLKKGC
How it was run: as §1

[16] = target: T15, OR56A4 (Homo sapiens) (UniProt Q8NGH8)
T15 sequence (whole entry): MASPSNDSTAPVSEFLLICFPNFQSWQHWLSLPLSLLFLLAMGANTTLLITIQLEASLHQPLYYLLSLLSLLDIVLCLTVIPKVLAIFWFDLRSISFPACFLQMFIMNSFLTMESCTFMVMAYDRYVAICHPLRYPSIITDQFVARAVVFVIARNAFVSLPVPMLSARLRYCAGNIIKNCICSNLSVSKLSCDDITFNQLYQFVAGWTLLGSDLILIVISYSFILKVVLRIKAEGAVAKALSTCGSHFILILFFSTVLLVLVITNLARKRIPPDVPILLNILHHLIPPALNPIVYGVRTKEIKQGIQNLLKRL
How it was run: as §1

[17] = target: T16, OR56A5 (Homo sapiens) (UniProt P0C7T3)
T16 sequence (whole entry): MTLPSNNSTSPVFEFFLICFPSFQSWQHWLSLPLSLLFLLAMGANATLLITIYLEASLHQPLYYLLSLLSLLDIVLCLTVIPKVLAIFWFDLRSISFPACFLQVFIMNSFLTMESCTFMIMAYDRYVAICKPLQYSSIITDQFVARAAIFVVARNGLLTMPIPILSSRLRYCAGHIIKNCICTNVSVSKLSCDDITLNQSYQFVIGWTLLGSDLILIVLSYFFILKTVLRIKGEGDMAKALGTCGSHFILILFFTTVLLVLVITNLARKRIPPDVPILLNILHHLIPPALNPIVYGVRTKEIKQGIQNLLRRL
How it was run: as §1

[18] = target: T17, OR56B1 (Homo sapiens) (UniProt Q8NGI3)
T17 sequence (whole entry): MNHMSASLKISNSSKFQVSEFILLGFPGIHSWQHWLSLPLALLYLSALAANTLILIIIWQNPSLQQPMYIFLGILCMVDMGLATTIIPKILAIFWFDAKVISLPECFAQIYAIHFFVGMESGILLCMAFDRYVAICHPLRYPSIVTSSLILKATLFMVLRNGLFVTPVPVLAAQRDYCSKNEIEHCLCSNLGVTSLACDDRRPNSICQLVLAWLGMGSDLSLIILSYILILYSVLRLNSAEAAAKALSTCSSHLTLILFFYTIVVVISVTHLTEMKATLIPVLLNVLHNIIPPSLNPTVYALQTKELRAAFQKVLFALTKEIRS
How it was run: as §1

| SMILES | odorant receptor agonist call [1] | odorant receptor agonist call [2] | odorant receptor agonist call [3] | odorant receptor agonist call [4] | odorant receptor agonist call [5] | odorant receptor agonist call [6] | odorant receptor agonist call [7] | odorant receptor agonist call [8] | odorant receptor agonist call [9] | odorant receptor agonist call [10] | odorant receptor agonist call [11] | odorant receptor agonist call [12] | odorant receptor agonist call [13] | odorant receptor agonist call [14] | odorant receptor agonist call [15] | odorant receptor agonist call [16] | odorant receptor agonist call [17] | odorant receptor agonist call [18] |
| --- | --- | --- | --- | --- | --- | --- | --- | --- | --- | --- | --- | --- | --- | --- | --- | --- | --- | --- |
| CCCCC(S)C(C)CO (stereo unspecified) | inactive | inactive | inactive | inactive | inactive | active | inactive | inactive | inactive | inactive | active | inactive | inactive | inactive | inactive | inactive | inactive | inactive |
| CCC(S)C(C)CO (stereo unspecified) | inactive | inactive | inactive | inactive | inactive | inactive | inactive | inactive | inactive | inactive | inactive | inactive | inactive | inactive | inactive | inactive | inactive | inactive |
